Assay [1] can be described thus: Her2 expression decrease, cell viability multiplex – SKBR3 breast tumor cells, AlphaScreen, ATP viability, primary screen (AID 461;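 active = Her2 level under about 52% in both replicate screens, with viability over 70% of control, limit read from the data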;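 as to Her2 level: lower value means less Her2 protein in the cells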;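 as to viability: percent of carrier control wells set as 100% viability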). The following applies: SKBR3 Her2 protein level, 18-24 h, measured here: SKBR3 viability, ATP luminescence, at 10 µM.
Assay [2] concerns the target Receptor tyrosine-protein kinase erbB-2 (Homo sapiens) (UniProt P04626). Described as above. The following applies: 18-24 h, at 10 µM, stronger effect = lower value.
Assay [3] is described as follows: reduced viability of SK-BR-3 breast cancer cells – cell-based, 24 h, human, pilot screen (AID 572;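 active = viability at or below 10% of carrier control in both of two separate runs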;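 also: compound exposure lasted between 18 and 24 h rather than exactly 24 h; 100% = carrier-treated control wells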). To be noted: SK-BR-3 viability, CellTiter-Glo luminescence, at 10 µM, stronger effect = lower value. On the technique in general: Cellular ATP, detected with luciferase, serves as a proxy for viable cell number.
Assay [4] is described as follows: HUVEC growth inhibition – cell-based, human, primary screen (AID 575;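 active = viability at or below 30% in both replicate assays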;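 also: 100% = median of untreated cell wells with 0.1% DMSO on each plate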). To be noted: HUVEC proliferation, CellTiter-Glo luminescence, 72 h; at 10 µM; stronger effect = lower value. The procedure, abridged: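 Test system: primary human umbilical vein endothelial cells; medium: endothelial basal medium with 2% FBS plus growth supplements; dosing: 10 µM compound only; times: 72 h treatment at 37 °C; signal: CTG luminescence; read-out: % viability relative to median vehicle-well signal on each plate; control set: vehicle and MePR control wells; plate: 384-well, collagen-coated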

A short description of assay [5]: H69AR cell proliferation blockers – human, duplicate replicates, primary screen (AID 580;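 active = viability at or under a set limit in both replicates, limit being median viability minus 3 SD, cut at about 48% in these data, passing the limit was not always enough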;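 also: 100% = mean luminescence of untreated wells and 0% = no signal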). The following applies: H69AR lung tumor cells viability, ATP luminescence, 72 h; at 10 µM; stronger effect = lower value.
Assay [6] can be described thus: MRP1 drug-resistance reversers in H69AR cells – cell-based, doxorubicin co-treatment, pilot screen (AID 601). The following applies: CellTiter-Glo, 72 h, at 10 µM; for differential viability (reversal): stronger effect = higher value.
Assay [7] can be described thus: yeast transport mutant growth inhibition pilot in 384-well plates, post-Golgi transport modulator project (AID 636; in the data active = inhibition above about 31%). The following applies: absorbance 615 nm, about 18 h, stronger effect = higher value.
Assay [8] is described as follows: growth suppression of yeast trafficking mutant, preliminary HTS, modulators of trafficking downstream of Golgi apparatus project, 1536-format plate, OD 615 nm (AID 637; in the data active = inhibition above about 30%). The following applies: yeast transport mutant growth, absorbance 615 nm, 18 h; stronger effect = higher value.
[9] abbreviates: H69AR cells + 2 uM doxorubicin, measured here: viability with 2 uM doxorubicin, stronger effect = lower value.
[10] abbreviates: H69AR cells, compound alone cytotoxicity.

Here are results for 16 compounds from PubChem BioAssay.

SMILES strings stand for the structures. Active and inactive are the calls of the source.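 The calls were made as follows, unless noted: active = viability loss from added drug above about 55%, and viability with drug at most 40%, in both replicates (limit read from the data, passing the limit was not always enough); inconclusive = both conditions met in only one replicate; inactive = neither replicate meets both conditions.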

Receptor tyrosine-protein kinase erbB-2 (Homo sapiens), sequence (P04626 whole entry, looked up): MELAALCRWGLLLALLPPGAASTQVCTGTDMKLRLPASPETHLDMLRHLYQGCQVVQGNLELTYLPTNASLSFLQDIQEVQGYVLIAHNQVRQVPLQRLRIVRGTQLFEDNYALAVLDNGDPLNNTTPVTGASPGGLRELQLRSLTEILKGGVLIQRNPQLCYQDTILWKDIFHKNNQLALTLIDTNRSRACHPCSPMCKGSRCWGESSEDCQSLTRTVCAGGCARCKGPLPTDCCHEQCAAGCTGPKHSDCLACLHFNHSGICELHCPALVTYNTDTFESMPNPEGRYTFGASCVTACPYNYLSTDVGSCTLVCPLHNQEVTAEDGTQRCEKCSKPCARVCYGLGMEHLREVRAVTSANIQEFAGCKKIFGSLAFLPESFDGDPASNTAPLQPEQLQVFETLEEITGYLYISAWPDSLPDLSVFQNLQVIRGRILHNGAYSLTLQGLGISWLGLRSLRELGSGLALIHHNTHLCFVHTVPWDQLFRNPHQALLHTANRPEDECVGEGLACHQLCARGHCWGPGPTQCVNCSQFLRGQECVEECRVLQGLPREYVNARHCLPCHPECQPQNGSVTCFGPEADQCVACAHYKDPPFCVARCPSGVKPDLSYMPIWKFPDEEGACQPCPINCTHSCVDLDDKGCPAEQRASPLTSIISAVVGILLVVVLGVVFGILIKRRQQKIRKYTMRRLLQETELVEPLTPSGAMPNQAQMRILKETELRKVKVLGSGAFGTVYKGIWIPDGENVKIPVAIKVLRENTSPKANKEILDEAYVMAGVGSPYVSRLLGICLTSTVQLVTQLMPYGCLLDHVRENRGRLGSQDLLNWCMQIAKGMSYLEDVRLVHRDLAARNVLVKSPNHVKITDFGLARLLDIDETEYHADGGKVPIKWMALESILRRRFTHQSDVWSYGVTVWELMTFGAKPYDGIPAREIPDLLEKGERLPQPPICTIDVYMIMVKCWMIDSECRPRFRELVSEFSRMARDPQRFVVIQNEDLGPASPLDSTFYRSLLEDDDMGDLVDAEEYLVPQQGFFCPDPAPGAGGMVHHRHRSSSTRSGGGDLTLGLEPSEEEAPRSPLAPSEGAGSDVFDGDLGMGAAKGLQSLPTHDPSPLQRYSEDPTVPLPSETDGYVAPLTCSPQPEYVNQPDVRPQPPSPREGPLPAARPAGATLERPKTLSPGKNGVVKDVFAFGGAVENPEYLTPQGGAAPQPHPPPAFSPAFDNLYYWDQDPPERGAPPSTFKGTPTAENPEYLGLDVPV

Consider `O=S(=O)(c1ccc(OCC(O)CN2CCN(c3ccccc3)CC2)cc1)N1CCOCC1` (stereo not given), for which the viability (commonly a read-out of living cells in per cent, often relative to untreated cells) in assay [1] was 100%; in assay [3], 100% (inactive); in assay [4], 110% (inactive); in assay [5], 96.4% (inactive); in assay [6] (setting [9]), 91.2%; in assay [6] (setting [10]), 96.4%. The Her2 level in assay [2] was 90% (inactive). In addition, the differential viability (reversal) in assay [6] (H69AR cells + 2 uM doxorubicin) is 5.24% (inactive). The inhibition (usually the change of the read-out against control, counted positive when it falls) in assay [7] is -7.57% (inactive); in assay [8], -3.67% (inactive).

For the compound `CC(CN1CCCCC1)OC(=O)c1ccc2c(c1)OCO2` (stereo not given), the viability in assay [1] is 104%; in assay [3], 104% (inactive); in assay [4] it was 99.1% (inactive); in assay [5], 94.1% (inactive); in assay [6] (setting [9]), 86.8%; in assay [6] (setting [10]), 94.1%. The Her2 level in assay [2] was 96% (inactive). Also, in assay [6] (H69AR cells + 2 uM doxorubicin), the differential viability (reversal) was 7.31% (inactive). The inhibition in assay [7] is -4.4% (inactive); in assay [8], 6.72% (inactive).

For the compound `CCOC(=O)c1[nH]c(C)c(C(=O)Nc2cc(OC)ccc2OC)c1C`, the viability in assay [1] was 81%; in assay [3], 81% (inactive); in assay [4], 47.4% (inactive); in assay [5], 25.5% (active); in assay [6] (setting [9]) it was 71.3%; in assay [6] (setting [10]), 25.5%. Besides, the Her2 level in assay [2] is 65% (inactive). Also, the differential viability (reversal) in assay [6] (H69AR cells + 2 uM doxorubicin) was -45.8% (inactive). Moreover, the inhibition in assay [7] is -2.24% (inactive); in assay [8] it was -4.92% (inactive).

With `O=C1CC(c2ccco2)CC(O)=C1C=NCC1NCCc2ccccc21` (stereo not given), the viability is 78.5% in assay [1]; 78.5% (inactive) in assay [3]; 91.5% (inactive) in assay [4]; 90.7% (inactive) in assay [5]; 94.1% in assay [6] (setting [9]); 90.7% in assay [6] (setting [10]). Further, in assay [2], the Her2 level was 98.5% (inactive). In assay [6] (H69AR cells + 2 uM doxorubicin), the differential viability (reversal) was -3.47% (inactive). Further, the inhibition is -0.92% (inactive) in assay [7] and 7.14% (inactive) in assay [8].

Consider `CCn1c(C(=O)N2CCCC(C(=O)O)C2)cc2sccc21` (stereo not given), for which the viability in assay [1] is 103%; in assay [3], 103% (inactive); in assay [4], 101% (inactive); in assay [5], 93.8% (inactive); in assay [6] (setting [9]) it was 87.4%; in assay [6] (setting [10]), 93.8%. In assay [2], the Her2 level was 98.5% (inactive). The differential viability (reversal) in assay [6] (H69AR cells + 2 uM doxorubicin) was 6.41% (inactive). The values for the inhibition in assay [7] and in assay [8] were 0.53% (inactive) and -1.15% (inactive), respectively.

Take `O=C(NCc1ccccn1)c1ccc2nc(-c3ccco3)c(-c3ccco3)nc2c1`: the viability in assay [1] was 101%; in assay [3], 101% (inactive); in assay [4] it was 111% (inactive); in assay [5], 73.8% (inactive); in assay [6] (setting [9]), 79.8%; in assay [6] (setting [10]) it was 73.8%. Further, the Her2 level in assay [2] was 90.5% (inactive). In addition, the differential viability (reversal) in assay [6] (H69AR cells + 2 uM doxorubicin) is -5.92% (inactive). Also, the inhibition was -5.66% (inactive) in assay [7] and 2.13% (inactive) in assay [8].

Turning to `CN(C)S(=O)(=O)c1ccc(C(=O)N2CCCC2c2nc3ccccc3s2)cc1` (stereo not given), the viability in assay [1] was 98%; in assay [3] it was 98% (inactive); in assay [4], 91.1% (inactive); in assay [5], 94.9% (inactive); in assay [6] (setting [9]), 92.9%; in assay [6] (setting [10]), 94.9%. In addition, the Her2 level in assay [2] is 127% (inactive). For the same compound, in assay [6] (H69AR cells + 2 uM doxorubicin), the differential viability (reversal) was 1.97% (inactive). Besides, the inhibition was -1.49% (inactive) in assay [7] and 3.93% (inactive) in assay [8].

As for `CC1=C(C(=O)OC(C)C)C(C2CC=CCC2)NC(=O)N1` (stereo not given), the viability is 95.5% in assay [1]; 95.5% (inactive) in assay [3]; 98.5% (inactive) in assay [4]; 87.3% (inactive) in assay [5]; 88.7% in assay [6] (setting [9]); 87.3% in assay [6] (setting [10]). Also, the Her2 level in assay [2] is 113% (inactive). Further, in assay [6] (H69AR cells + 2 uM doxorubicin), the differential viability (reversal) is -1.42% (inactive). In addition, the inhibition is 0.77% (inactive) in assay [7] and -10.7% (inactive) in assay [8].

With `Clc1ccc(-c2nnc3sc(-c4ccc(Br)o4)nn23)cc1`, the viability in assay [1] is 128%; in assay [3] it was 128% (inactive); in assay [4], 86% (inactive); in assay [5] it was 104% (inactive); in assay [6] (setting [9]), 93.5%; in assay [6] (setting [10]), 104%. In assay [2], the Her2 level was 94.5% (inactive). Besides, in assay [6] (H69AR cells + 2 uM doxorubicin), the differential viability (reversal) was 10.5% (inactive). Besides, the inhibition was -5.07% (inactive) in assay [7] and 5.87% (inactive) in assay [8].

For `Oc1ccc(C=Nc2cccc3ncccc23)c(O)c1`, the viability is 103% in assay [1]; 103% (inactive) in assay [3]; 80% (inactive) in assay [4]; 84.9% (inactive) in assay [5]; 88.3% in assay [6] (setting [9]); 84.9% in assay [6] (setting [10]). Further, in assay [2], the Her2 level was 84.5% (inactive). In addition, the differential viability (reversal) in assay [6] (H69AR cells + 2 uM doxorubicin) was -3.45% (inactive). In addition, the inhibition in assay [7] was -2.93% (inactive); in assay [8], 0.81% (inactive).

For the compound `Cc1sc2nc(SCC(=O)NCc3ccco3)n(CCc3ccccc3)c(=O)c2c1C`, the viability in assay [1] is 102%; in assay [3] it was 102% (inactive); in assay [4], 58.3% (inactive); in assay [5], 40% (active); in assay [6] (setting [9]), 54.2%; in assay [6] (setting [10]), 40%. The Her2 level in assay [2] was 86.5% (inactive). The differential viability (reversal) in assay [6] (H69AR cells + 2 uM doxorubicin) was -14.2% (inactive). In addition, the inhibition in assay [7] is -6.27% (inactive); in assay [8], 0.82% (inactive).

For `COC(=O)[C@H](CCSC)NC(=O)Nc1cc(C)ccc1C`, the viability in assay [1] is 124%; in assay [3], 124% (inactive); in assay [4] it was 84.1% (inactive); in assay [5] it was 82.2% (inactive); in assay [6] (setting [9]) it was 90%; in assay [6] (setting [10]), 82.2%. For the same compound, the Her2 level in assay [2] is 89% (inactive). In addition, in assay [6] (H69AR cells + 2 uM doxorubicin), the differential viability (reversal) was -7.82% (inactive). The inhibition in assay [7] is -6.22% (inactive); in assay [8], 5.71% (inactive).

For `Cc1cc(NCCN2CCOCC2)n2nc(C)c(-c3ccccc3)c2n1`, the viability is 102% in assay [1]; 102% (inactive) in assay [3]; 91.1% (inactive) in assay [4]; 96.4% (inactive) in assay [5]; 83.6% in assay [6] (setting [9]); 96.4% in assay [6] (setting [10]). The Her2 level in assay [2] is 87% (inactive). Also, in assay [6] (H69AR cells + 2 uM doxorubicin), the differential viability (reversal) is 12.8% (inactive). Further, the results for the inhibition in assay [7] and in assay [8] were -0.52% (inactive) and -3.33% (inactive), respectively.

As to `COc1ccc(-c2c(=O)n(OCc3ccccn3)c3ccccc3[n+]2[O-])cc1OC`, the viability was 105% in assay [1]; 105% (inactive) in assay [3]; 87.6% (inactive) in assay [4]; 89.2% (inactive) in assay [5]; 91.6% in assay [6] (setting [9]); 89.2% in assay [6] (setting [10]). Besides, the Her2 level in assay [2] was 98% (inactive). Besides, the differential viability (reversal) in assay [6] (H69AR cells + 2 uM doxorubicin) was -2.4% (inactive). Also, the inhibition was -4% (inactive) in assay [7] and -3.65% (inactive) in assay [8].

Take `CCn1c(SCC(=O)Nc2cc(C)on2)nc2sc3c(c2c1=O)CCCC3`: the viability in assay [1] is 91%; in assay [3], 91% (inactive); in assay [4], 84.5% (inactive); in assay [5], 12.6% (active); in assay [6] (setting [9]), 10.6%; in assay [6] (setting [10]), 12.6%. Besides, the Her2 level in assay [2] is 76.5% (inactive). Further, in assay [6] (H69AR cells + 2 uM doxorubicin), the differential viability (reversal) was 2.02% (inactive). The inhibition is -4.93% (inactive) in assay [7] and 7.78% (inactive) in assay [8].

For the compound `Cc1nc(-c2cccc(-c3noc(C)n3)c2)no1`, the viability in assay [1] was 87.5%; in assay [3], 87.5% (inactive); in assay [4], 86.1% (inactive); in assay [5] it was 102% (inactive); in assay [6] (setting [9]), 95.8%; in assay [6] (setting [10]), 102%. The Her2 level in assay [2] is 99% (inactive). Also, the differential viability (reversal) in assay [6] (H69AR cells + 2 uM doxorubicin) is 5.99% (inactive). The inhibition was -5.54% (inactive) in assay [7] and -1.48% (inactive) in assay [8].
